Experimental findings from ChEMBL document CHEMBL1772959, “Comosusols A-D and comosone A: cytotoxic compounds from the brown alga Sporochnus comosus” (J Nat Prod, 2011) are described below.

In series [1] the test system is HT-29. Kind of series: Growth inhibition of human HT-29 cells after 48 hrs by sulforhodamine B assay. Format: functional. The conditions noted are these: HT-29, 48 h. An outline of the steps: (§1)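 Cultured in MEM with Earle's salts, L-glutamine, nonessential amino acids and sodium pyruvate at 37 C, 5% CO2. Plated at 5000 cells/well with 24 h attachment. Pure compounds were given as serial dilutions from DMSO in medium over 66.7-0.01 μg/mL final. SRB protein staining after TCA fixation at 0 and 48 h, read at 490 nm. GI50 came from comparison with vehicle-only and time-0 values.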

The subject of series [2] is SF-268. Kind of series: Growth inhibition of human SF268 cells after 48 hrs by sulforhodamine B assay. The following applies: SF-268, 48 h. Format: functional. The gist of the method:
(§2)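 Grown in RPMI 1640 with L-glutamine plus 5% fetal bovine serum at 37 C, 5% CO2. Seeded at 5000 cells/well and allowed to attach 24 h. Pure compounds were added from DMSO as serial dilutions in medium over 66.7-0.01 μg/mL final. Cells were TCA-fixed and SRB-stained at 0 and 48 h, with absorbance read at 490 nm. GI50 was taken against vehicle-only and time-0 readings.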

In series [3] the test system is MCF7. Kind of series: Growth inhibition of human MCF7 cells after 48 hrs by sulforhodamine B assay. Format: functional. The conditions noted are these: MCF7, 48 h. The gist of the method: as §2
The subject of series [4] is NCI-H460. Kind of series: Growth inhibition of human H460 cells after 48 hrs by sulforhodamine B assay. The following applies: NCI-H460, 48 h. Format: functional. The gist of the method: as §2
Series [5] can be described thus: Growth inhibition of chinese hamster CHOK1 cells after 48 hrs by sulforhodamine B assay. Format: cell-based, Cricetulus griseus. The conditions noted are these: CHO-K1 cells. An outline of the steps:
as §1

For `CC(=O)O[C@H]1CC(C)(C)C(=C=C/C(C)=C/C=C/C(C)=C/C=C/C=C(C)/C=C/C=C(\C)C(=O)C[C@@]23O[C@]2(C)C[C@@H](O)CC3(C)C)[C@](C)(O)C1`, the 50% growth inhibitory concentration (GI50) in series [1] came out at 17 µM; in series [2], 12 µM; in series [3], 8 µM; in series [4], 14 µM. For the same compound, it took 12 µM to inhibit growth in series [5] by half (GI50 at 48 h).

Take `C=CC(C)(C)C1=CC(=O)C(CC=C(C)C)=CC1=O`: the GI50 is 37 µM in series [1], 17 µM in series [2], 26 µM in series [3] and 41 µM in series [4]. The concentration for 50% growth inhibition (GI50) at 48 h in series [5] stood at 17 µM.

On to `C=CC(C)(C)c1cc(O)c(/C=C\C(C)(C)O)cc1O` [COMOSUSOL B], for which the 50% growth inhibitory concentration (GI50) in series [1] was found to be 6 µM; in series [2], 5 µM; in series [3], 6 µM; in series [4] it was 6 µM. The same compound returned a concentration for 50% growth inhibition (GI50) at 48 h in series [5] of 6 µM.

Regarding `OC[C@@H](O)[C@H](O)[C@H](O)[C@@H](O)CO` [GALACTITOL], the concentration for 50% growth inhibition (GI50) in series [1], in series [2], in series [3] and in series [4] was > 220 µM in each case. In addition, the concentration for 50% growth inhibition (GI50) at 48 h in series [5] is > 220 µM.

With `C=CC(C)(C)c1cc(O)c(CC=C(C)C)cc1O` [COMOSUSOL C], the GI50 in series [1] was determined as 43 µM; in series [2], 35 µM; in series [3], 25 µM; in series [4], 29 µM. This compound also gave a GI50 at 48 h in series [5] of 27 µM.

Regarding `C=CC(C)(C)c1cc(O)c(C(O)C(O)C(C)(C)O)cc1O` (stereo not given) [COMOSUSOL D], the concentration for 50% growth inhibition (GI50) in series [1] was 51 µM; in series [2], 59 µM; in series [3], 46 µM; in series [4], 54 µM. In series [5], this compound came in with a concentration for 50% growth inhibition (GI50) at 48 h of 63 µM.

In the case of `CC(C)=CCc1cc(O)cc(/C=C\C(C)(C)O)c1O` [COMOSUSOL A], the concentration for 50% growth inhibition (GI50) in series [1] is 53 µM; in series [2], 55 µM; in series [3] it was 52 µM; in series [4], 55 µM. For the same compound, halving of growth in series [5] (GI50 at 48 h) required 57 µM.

Regarding `CC(C)=CCC1(CC=C(C)C)C[C@@H](O)C=CC1=O` [COMOSONE A], the GI50 came to 19 µM in series [1], 13 µM in series [2], 14 µM in series [3] and 19 µM in series [4]. The compound also yielded a GI50 at 48 h in series [5] of 17 µM.

In the case of `C=CC(C)(C)c1ccc(O)c(CC=C(C)C)c1`, the GI50 in series [1] was determined as 57 µM; in series [2], 39 µM; in series [3] it was 27 µM; in series [4] it was 37 µM. In series [5], this compound gave a concentration for 50% growth inhibition (GI50) at 48 h of 29 µM.
